Experimental data: ChEMBL document CHEMBL1142651, “Design and synthesis of conformationally constrained Grb2 SH2 domain binding peptides employing alpha-methylphenylalanyl based phosphotyrosyl mimetics” (J Med Chem, 2005)
pKd: −log10 of the molar value. “And” between values parts separate entries of the source, which are not always exact repeats. Identical values can stand only once.

Assays:
[1] = biological target: T1, Growth factor receptor-bound protein 2 (Homo sapiens, UniProt P62993); experiment: In vitro binding affinity for growth factor receptor bound protein 2 SH2 domain from human breast cancer cells; type: cell-based, Cancer cell lines
Summary of the method: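 SPR: Grb2 SH2 protein (b-Grb2) amine-coupled to CM5 dextran chip at 2500-5000 RU. Ligands 1.25-1500 nM in PBS pH 7.4 running buffer, injected at 25 °C in increasing order, in duplicate, 1 min association, 3 min dissociation, no regeneration. Double-referenced against a blank surface and buffer injections. KD from global fit (1:1 or heterogeneity model) of at least four independent data sets.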

[2] = biological target: T1, Growth factor receptor-bound protein 2; experiment: In vitro dissociation rate constant for growth factor receptor bound protein 2 SH2 domain from human breast cancer cells; settings: cancer cell lines
[3] = biological target: T1, Growth factor receptor-bound protein 2; experiment: In vitro relative association value for growth factor receptor bound protein 2 SH2 domain from human breast cancer cells; type: cell-based; settings: Cancer cell lines

pKd [1] | koff [2] | Ka [3] | SMILES
8.64 and 8.37 |  |  | C[C@@]1(Cc2ccc(P(=O)(O)O)cc2)NC(=O)CC(c2ccc(CP(=O)(O)O)cc2)/C=C/C[C@@H](Cc2cccc3ccccc23)CNC(=O)[C@H](CC(N)=O)NC1=O (stereo in doubt; 10)
10.01 | 0.00063 s⁻¹ |  | C[C@@]1(Cc2ccc(P(=O)(O)O)cc2)NC(=O)CC(c2ccc(CP(=O)(O)O)cc2)/C=C/C[C@@H](Cc2cccc3ccccc23)CNC(=O)[C@H](CC(N)=O)NC1=O (stereo in doubt; 10A) [listing 1 of 2 here]
 |  | 6.5e+06 1/M·1/S | C[C@@]1(Cc2ccc(P(=O)(O)O)cc2)NC(=O)CC(c2ccc(CP(=O)(O)O)cc2)/C=C/C[C@@H](Cc2cccc3ccccc23)CNC(=O)[C@H](CC(N)=O)NC1=O (stereo in doubt; 10A) [listing 2 of 2 here]
7.14 | 0.018 s⁻¹ |  | C[C@@]1(Cc2ccc(P(=O)(O)O)cc2)NC(=O)CC(c2ccc(CP(=O)(O)O)cc2)/C=C/C[C@@H](Cc2cccc3ccccc23)CNC(=O)[C@H](CC(N)=O)NC1=O (stereo in doubt; 10B) [listing 1 of 2 here]
 |  | 230000 1/M·1/S | C[C@@]1(Cc2ccc(P(=O)(O)O)cc2)NC(=O)CC(c2ccc(CP(=O)(O)O)cc2)/C=C/C[C@@H](Cc2cccc3ccccc23)CNC(=O)[C@H](CC(N)=O)NC1=O (stereo in doubt; 10B) [listing 2 of 2 here]
